# Activity calls are given as the source filed them. No cut-off for these calls is given here.
# Columns and labels:
# Escherichia coli [1] = experiment: Antibacterial activity against Escherichia coli MG1655 grown as planktonic cells after 24 hrs by agar dilution method; type: functional; conditions: K-12 substr. MG1655, 24 h
# Escherichia coli [2] = experiment: Antibacterial activity against Escherichia coli MG1655 grown as biofilms after 24 hrs by agar dilution method; type: functional; conditions: K-12 substr. MG1655, 24 h
# How it was run: (§1)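 Biofilm MIC: cultures diluted to OD600 0.1 in LB, grown in PVC 96-well plates 24 h at 37°C without shaking; antibiotic added directly without washing as 10-fold dilutions, then 24 h more.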
# Escherichia coli [3] = experiment: Antibacterial activity against Escherichia coli MG1655 harboring plasmid pBR322 carrying blaTEM-1 and tetA(C) genes grown as planktonic cells after 24 hrs by agar dilution method; conditions: K-12 substr. MG1655, 24 h
# Escherichia coli [4] = experiment: Antibacterial activity against Escherichia coli MG1655 grown as biofilms harboring plasmid pBR322 carrying blaTEM-1 and tetA(C) genes after 24 hrs by agar dilution method; type: functional; how it was run: as §1
# Escherichia coli [5] = experiment: Antibacterial activity against Escherichia coli OCL62 grown as planktonic cells after 24 hrs by agar dilution method; type: functional; conditions: OCL62, 24 h
# Escherichia coli [6] = experiment: Antibacterial activity against Escherichia coli OCL62 grown as biofilms after 24 hrs by agar dilution method; type: functional; conditions: OCL62, 24 h; how it was run: as §1
# Escherichia coli [7] = experiment: Antibacterial activity against Escherichia coli MG1655 harboring grown as biofilms plasmid pBR322 carrying blaTEM-1 and tetA(C) genes assessed as decrease in bacterial biofilms formation at 5 ug/ml by GFP assay; type: functional; conditions: K-12 substr. MG1655
# Escherichia coli [8] = experiment: Antibacterial activity against Escherichia coli MG1655 grown as biofilms harboring plasmid pBR322 carrying blaTEM-1 and tetA(C) genes assessed as reduction in bacterial biofilms formation; type: functional; conditions: K-12 substr. MG1655
# How it was run: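 Biofilms grown in LB on PVC 96-well plates (inoculum OD600 0.1, 24 h, 37°C, static), then antibiotic added as 10-fold dilutions for 24 h. Eight replicates per condition, four independent experiments.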
# Escherichia coli [9] = experiment: Antibacterial activity against Escherichia coli MG1655 grown as planktonic cells harboring plasmid pBR322 carrying blaTEM-1 and tetA(C) genes assessed as reduction in bacterial biofilms formation; type: functional; conditions: K-12 substr. MG1655
# Escherichia coli [10] = experiment: Antibacterial activity against Escherichia coli MG1655 grown as biofilms assessed as inhibition of bacterial biofilms formation at 5 to 500 ug/ml; type: functional; conditions: K-12 substr. MG1655
# How it was run: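 MG1655 biofilms grown in LB in PVC 96-well plates from early-stationary cultures diluted to OD600 0.1, static 24 h at 37°C. Antibiotic added unwashed as 10-fold dilutions (0.0000005–500 μg/ml) for another 24 h.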
# Escherichia coli [11] = experiment: Antibacterial activity against Escherichia coli OCL62 grown as biofilms harboring plasmid pBR322 carrying blaTEM-1 and tetA(C) genes after 24 hrs by crystal violet staining method; conditions: OCL62, 24 h
# Escherichia coli [12] = experiment: Antibacterial activity against Escherichia coli OCL62 harboring plasmid pBR322 carrying blaTEM-1 and tetA(C) genes grown as planktonic cells after 24 hrs by broth microdilution method; conditions: OCL62, 24 h
molecule,measurement,setting,value
CC1(C)S[C@@H]2[C@H](NC(=O)[C@H](N)c3ccccc3)C(=O)N2[C@H]1C(=O)O [AMPICILLIN],MIC,Escherichia coli [1],0.5 mg/L
same,MIC,Escherichia coli [2],5 mg/L
same,MIC,Escherichia coli [3],500 mg/L
same,MIC,"Escherichia coli [4]; K-12 substr. MG1655, 24 h",5 mg/L
same,MIC,Escherichia coli [5],5 mg/L
same,MIC,Escherichia coli [6],5 mg/L
same,inhibition,Escherichia coli [7],Active
same,inhibition,Escherichia coli [8],Active
same,inhibition,Escherichia coli [9],inactive
same,Activity,Escherichia coli [10],Active
same,MIC,Escherichia coli [11],50 mg/L
same,MIC,Escherichia coli [12],5 mg/L
O=C(N[C@H](CO)[C@H](O)c1ccc([N+](=O)[O-])cc1)C(Cl)Cl [CHLORAMPHENICOL],MIC,Escherichia coli [3],0.5 mg/L
same,MIC,"Escherichia coli [4]; K-12 substr. MG1655, 24 h",5 mg/L
CC[C@H]1OC(=O)[C@H](C)[C@@H](O[C@H]2C[C@@](C)(OC)[C@@H](O)[C@H](C)O2)[C@H](C)[C@@H](O[C@@H]2O[C@H](C)C[C@H](N(C)C)[C@H]2O)[C@](C)(O)C[C@@H](C)C(=O)[C@H](C)[C@@H](O)[C@]1(C)O [ERYTHROMYCIN],MIC,Escherichia coli [3],0.5 mg/L
same,MIC,"Escherichia coli [4]; K-12 substr. MG1655, 24 h",5 mg/L
NC[C@H]1O[C@H](O[C@H]2[C@H](O)[C@@H](O[C@H]3O[C@H](CO)[C@@H](O)[C@H](N)[C@H]3O)[C@H](N)C[C@@H]2N)[C@H](O)[C@@H](O)[C@@H]1O [KANAMYCIN],MIC,"Escherichia coli [4]; K-12 substr. MG1655, 24 h",0.5 mg/L
CC1(C)S[C@@H]2[C@H](NC(=O)Cc3ccccc3)C(=O)N2[C@H]1C(=O)O [PENICILLIN G],MIC,Escherichia coli [3],5 mg/L
same,MIC,"Escherichia coli [4]; K-12 substr. MG1655, 24 h",0.5 mg/L
CN(C)[C@@H]1C(O)=C(C(N)=O)C(=O)[C@@]2(O)C(O)=C3C(=O)c4c(O)cccc4[C@@](C)(O)[C@H]3C[C@@H]12 [TETRACYCLINE],MIC,Escherichia coli [1],0.5 mg/L
same,MIC,Escherichia coli [2],500 mg/L
same,MIC,Escherichia coli [3],500 mg/L
same,MIC,"Escherichia coli [4]; K-12 substr. MG1655, 24 h",> 500 mg/L
same,inhibition,Escherichia coli [7],Active
same,Activity,Escherichia coli [10],Active
GENTAMICIN,MIC,Escherichia coli [4]; K-12 substr. MG1655,0.005 mg/L

# Source: ChEMBL document CHEMBL1671674, “Induction of multidrug resistance mechanism in Escherichia coli biofilms by interplay between tetracycline and ampicillin resistance genes” (2009)
